The results in this text go back to ChEMBL document CHEMBL3351584, “Binding mode and potency of N-indolyloxopyridinyl-4-aminopropanyl-based inhibitors targeting Trypanosoma cruzi CYP51” (J Med Chem, 2014).

The Tmax is the time from dosing to the highest level. As a reminder, the Cmax is the maximum level reached in the sampled fluid or tissue. The AUC(0-t) is exposure summed from dosing to a finite time, without extrapolation to infinity. A higher AUC(0-t) goes with more exposure.

Type in all cases: ADME, organism-based
Series [1] can be described thus: Tmax in Swiss Webster mouse at 25 mg/kg, po administered as single dose by LC-MS/MS method. The conditions noted are these: in vivo. Set-up: dose 25 mg/kg, route oral. The method in brief:
(§1)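 Eight-week-old female Swiss Webster mice (n = 3 per compound) given one oral gavage dose of 25 mg/kg, formulated at 5 mg/mL in 20% Kolliphor/80% water. Plasma sampled at about 0.25, 0.5, 1, 2, 4, 6, 8, 12 and 24 h, precipitated with 5× v/v acetonitrile, filtered 0.2 μm and quantified by LC–MS/MS. Parameters calculated from plasma concentration–time curves, averaged over three mice.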

The nature of series [2]: Cmax in Swiss Webster mouse at 25 mg/kg, po administered as single dose by LC-MS/MS method. Set-up: dose 25 mg/kg, route oral. The note with it: in vivo. The method in brief: as §1
The next series concerns Mus musculus. The series can be described thus: Volume of distribution in Swiss Webster mouse at 25 mg/kg, po administered as single dose by LC-MS/MS method. Set-up: dose 25 mg/kg, route oral. The conditions noted are these: in vivo. The method in brief: as §1
Series [3] is described as follows: AUClast in Swiss Webster mouse at 25 mg/kg, po administered as single dose by LC-MS/MS method. The arrangement: dose 25 mg/kg, route oral, time 0 - last. The note with it: plasma. The method in brief:
as §1

The next series is filed under the species Homo sapiens. The series can be described thus: Volume of distribution in human. The note with it: in vivo.

With `O=C(N[C@H](Cc1c[nH]c2ccccc12)C(=O)Nc1ccncc1)c1ccc(N2CCN(c3cc(Cl)cc(Cl)c3)CC2)cc1F`, in series [1], the Tmax is 4.67 h. In series [2], the Cmax was 1850 nM. This compound displayed a Vd with Mus musculus of 3.97 L/kg. This compound showed an AUC(0-t) in series [3] of 22.5 µM·h.

`Cc1ccc(Cl)cc1N1CCN(c2ccc(C(=O)N[C@H](Cc3c[nH]c4ccccc34)C(=O)Nc3ccncc3)c(F)c2)CC1`: the Tmax in series [1] came out at 3.33 h. The compound also gave a Cmax in series [2] of 1800 nM. Besides, the Vd in the series with Mus musculus turned out to be 3.44 L/kg. The AUC(0-t) in series [3] was determined as 19 µM·h.

In turn, `CC[C@@H]([C@H](C)O)n1ncn(-c2ccc(N3CCN(c4ccc(OC[C@@H]5CO[C@@](Cn6cncn6)(c6ccc(F)cc6F)C5)cc4)CC3)cc2)c1=O` [POSACONAZOLE] had a Vd in the series listed under Homo sapiens of 5 L/kg.
